Screening results as filed in PubChem.
STAT1 blocker = inhibitors of IFN-gamma induced STAT1 signaling; NIH 3T3 STAT1-luciferase reporter, luminescence; inhibition, % at 5.5 µM; 0.35% of 200,000 active; AID 920;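 active means inhibition above a set limit, the mean inhibition across all tested compounds plus 3 SD, cut at about 34% in these data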;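 further: 0% = IFN-gamma with DMSO and 100% = IFN-gamma with 300 µM nifuroxazide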
STAT3 act = activators of IL-6 induced STAT3 signaling. U3A cells, IL-6 STAT3-luciferase reporter, luminescence; 100% = signal with IL-6 EC80 alone. activation (% of control), % at 5.6 µM. 0.91% of 190,000 active. AID 871;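 active means activation above the screen-wide mean of compound activation plus 3 SD, cut at about 130% in these data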;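 further: 0% = background luminescence of wells with medium and substrate only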
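Material: STAT1-lacking human U3A cells, STAT3 luciferase reporter | Benchmarks: IL-6-only wells as 100% reference | Probe or stimulus: IL-6 (33 ng/mL) | Timing: Compound 1 h, then IL-6 6 h at 37 °C | Detection: Luminescence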
FLuc inhib CS = inhibits firefly luciferase, flagging false hits in luciferase inhibition screens; inhibition, % at 10 µM; ATPLite firefly luciferase biochemical luminescence, 10 min; 1.5% of 200,000 active;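 active means inhibition above about 50% when tested at 10 µM, limit read from the data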
Target sequence (P08659 whole entry, looked up): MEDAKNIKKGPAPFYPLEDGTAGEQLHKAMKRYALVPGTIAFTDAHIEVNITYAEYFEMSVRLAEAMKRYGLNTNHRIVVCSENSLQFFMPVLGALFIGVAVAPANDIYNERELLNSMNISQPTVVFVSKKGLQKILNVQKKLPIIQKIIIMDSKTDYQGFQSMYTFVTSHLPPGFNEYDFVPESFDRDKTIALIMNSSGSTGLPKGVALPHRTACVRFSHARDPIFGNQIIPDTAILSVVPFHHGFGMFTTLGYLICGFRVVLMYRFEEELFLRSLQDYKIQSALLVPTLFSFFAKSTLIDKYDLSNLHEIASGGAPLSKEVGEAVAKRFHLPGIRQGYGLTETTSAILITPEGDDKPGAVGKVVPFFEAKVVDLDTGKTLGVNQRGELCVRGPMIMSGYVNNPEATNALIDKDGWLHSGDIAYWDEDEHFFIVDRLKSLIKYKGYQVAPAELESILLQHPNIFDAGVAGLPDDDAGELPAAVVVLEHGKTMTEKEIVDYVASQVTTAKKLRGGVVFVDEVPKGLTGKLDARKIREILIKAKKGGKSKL
STAT1 activator = activators of IFN-gamma induced STAT1 signaling; NIH 3T3 STAT1-luciferase reporter, luminescence; 100% = IFN-gamma alone, no compound; activation (% of control), % at 5.5 µM; 2.6% of 200,000 active;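 active means activation above the screen-wide mean activation plus 3 SD, cut at about 130% in these data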;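 further: raw ratio to IFN-gamma control signal so 100% means no change and 0% no light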
STAT3 blocker = reduces IL-6 driven STAT3 reporter signal; U3A cells, IL-6 STAT3-luciferase reporter, luminescence; host cell line lacks STAT1; inhibition, % at 5.5 µM; 0.89% of 190,000 active; AID 862;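 active means inhibition above the mean inhibition across all screened compounds plus 3 SD, cut at about 44% in these data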;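 further: 0% = DMSO only wells and 100% = 100 µM nifuroxazide control wells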
FLuc act counter = affects firefly luciferase, flagging false hits in luciferase stimulation screens; P08659; ATPlite luciferase biochemical, luminescence, 10 min; 0 = ATP-free wells, 1 = DMSO control; activation factor at 10 µM; 200,000 tested, under 10 active;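 active means luciferase activation factor, scaled between plate controls, of at least 2 with compound at 10 µM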
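Material: Luciferase/luciferin reagent mix | Doses: Test compounds dosed from 2 mM stocks in 100% DMSO | Timing: 10 min incubation after luciferase reagent addition, room temperature | Measured by: Luminescence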
* marks the source's active call; other numbers are inactive results; . = no result shown. The list is not random: actives were taken first. Their share in the collection is about 4.9%.

SMILES	STAT1 blocker	STAT3 act	FLuc inhib CS	STAT1 activator	STAT3 blocker	FLuc act counter
CC1=NC(=O)C(N=Nc2ccccc2C)N1c1ccccc1 (stereo not drawn)	-6	106	.	106	-4	.
C/C(=N/OC(=O)c1cccc(Cl)c1)c1nccs1	-3	115	55*	103	-6	0.5
Cc1ccc(S(=O)(=O)N(C)c2ccccc2C(=O)NC2CCCC2)cc1	2	103	-7	99	-1	1.1
CN(C)c1ccc(/C=N/NC(=S)NCc2ccco2)cc1	-5	92	-2	104	13	1
COc1ccc2oc(=O)c(C(=O)NCc3ccco3)cc2c1	-5	88	-2	104	18	1
CCO[C@@H]1OC(C(=O)N2CCN(Cc3ccccc3)CC2)=C[C@H](C2CC2)[C@H]1CCCO	6	.	-3	96	.	1
CC1Oc2ccccc2C=C1/C=N/NC(=O)c1ccccc1O (stereo not drawn)	-3	89	78*	103	12	0.2
CN1C(=O)SC(Nc2cccc3ccccc23)C1=O (stereo not drawn)	-2	99	-8	99	5	1.1
C=C(C)CC1(NC(C)c2ccccc2)CCCCC1 (stereo not drawn)	11	95	-4	91	9	1
COc1ccc(-n2ccnc2SCC(=O)NC2CCCC2)c(OC)c1	-1	99	-5	99	4	1
O=C(O)CCS(=O)(=O)c1nc(-c2cccs2)cc(C(F)(F)F)n1	27	95	-8	75	12	1.1
COc1ccc2c(C)cc(SCC(=O)NCCN3C(=O)CSC3=O)nc2c1	2	100	-2	98	-2	1
O=C(/C=C/Nc1ccc(F)cc1)c1ccc(Oc2ncccn2)cc1	-12	90	14	111	15	0.9
COC(=O)c1ccc(NC(=O)C(=O)c2cccn2C)cc1	47*	36	84*	56	79*	0.2
COc1cccc(-c2ncc3ccccn23)c1	-32	101	46	135*	1	0.5
Oc1ccccc1-c1nc(N2CCCC2)c2ccccc2n1	1	93	-7	99	6	1.1
OCC(O)/C=N/Nc1nc2ccccc2s1 (stereo not drawn)	-17	122	-2	115	-11	1
CC(C)(C)c1ccc(C(=O)NC(=S)Nc2nc3c(s2)CCCC3)cc1	-9	103	20	108	-6	0.8
COC(=O)c1cnn(-c2nc(OC)cc(OC)n2)c1C	3	82	-5	97	23	1.1
CCOc1ccc(NC(=O)c2nccnc2CO)cc1	-48	78	63*	144*	29	0.4
COc1ccc(NC(=O)/C(C#N)=C\c2ccc(N3CCOCC3)o2)cc1	-30	84	84*	126	23	0.2
Cc1ccc(NC(=O)/C(C#N)=C(\N)C(Cl)(Cl)Cl)nc1	-22	82	83*	118	23	0.2
N/C(=N\OC(=O)c1cccnc1)c1ccccc1Cl	-36	90	40	131*	19	0.6
Cc1nc2cc(-c3ccccc3)ccc2o1	-18	99	24	115	7	0.8
Cc1nn(C(C)C(=O)O)c(=O)c2ccccc12 (stereo not drawn)	-5	101	-10	103	1	1.1
SMILES	STAT1 blocker	STAT3 act	FLuc inhib CS	STAT1 activator	STAT3 blocker	FLuc act counter
Cc1cc(/C=C(\C#N)C(=O)NCc2ccco2)c(C)[nH]1	-8	96	1	109	6	1
COc1ccc(CCN(Cc2cc3cccc(C)c3n3nnnc23)C(=O)c2ccncc2)cc1OC	0	106	0	100	-4	1
COc1ccc(C(=O)N2c3ccccc3C=CC2C#N)cc1 (stereo not drawn)	2	91	-3	98	6	1
Cc1nn(-c2nc3ccccc3s2)c(N)c1-c1ccccc1	-47	119	52*	143*	-22	0.5
CN(C)/C=C/C(=O)c1cnc(-c2cccc(Cl)c2)s1	-40	87	20	138*	18	0.8
Cc1ccc(S(=O)(=O)N2CCN(C(=O)c3cccs3)CC2)c(C)c1	3	112	-8	97	-8	1.1
C/C(=N\NC(=O)CCC(=O)Nc1ccc(C)c(C)c1)c1cccs1	5	100	-7	95	4	1.1
O=C(C1=C[C@H](C2CCCCC2)C[C@H](OCCCCO)O1)N1CCN(Cc2ccccc2)CC1	-2	.	-6	103	.	1.1
Cc1cc2c(ncn2C)c(NS(=O)(=O)c2ccc(Cl)cc2)c1C	-2	89	-6	101	16	1.1
Cc1cc(NC(=O)c2ccc3c(c2)OCO3)no1	-19	88	62*	118	18	0.4
Cc1cc(N/N=C/c2ccc(O)cc2O)nc(-c2ccccc2O)n1	-24	93	64*	121	6	0.4
COC(=O)c1ccc(NN=Nc2ccc(C)cc2)cc1	-42	104	3	137*	-7	1
Cc1ccc(C(=O)OCC(=O)c2ccc(Cl)s2)s1	-33	96	41	131*	5	0.6
Cc1ccc(O)c(N=NC2=C(O)CC(C)(C)CC2=O)c1	7	95	62*	94	6	0.4
CC1=NN(c2ccccc2)C(=O)/C1=C/c1c(O)n(-c2ccc(F)c(Cl)c2)[nH]c1=O	-47	166*	31	142*	-86	0.7
Fc1ccc(Nc2nc(-c3cccnc3)cs2)cc1	-42	157*	26	136*	-64	0.7
CN(C)c1ccc(Nc2nc(-c3cccnc3)cs2)cc1	-52	110	78*	147*	-6	0.2
O=C(Cn1c(O)c(/C=C2\C=Nc3ccccc32)sc1=O)N1CCOCC1	-6	134*	2	103	-36	1
Cc1nn(-c2nc3ccccc3s2)c(N)c1Sc1ccc(F)cc1	-42	158*	1	138*	-59	1
Cc1nnc(N/N=C/c2cccc(OCc3ccc(Cl)c(Cl)c3)c2)n1N	-44	113	-4	140*	-21	1
